Test results from ChEMBL document CHEMBL3758103, “Anti-herpetic and anti-dengue activity of abietane ferruginol analogues synthesized from (+)-dehydroabietylamine” (Eur J Med Chem, 2016).
In brackets after ≈: the same amount, converted by molar mass. Activity calls are given as the source filed them. No cut-off for these calls is given here.

Experiments:
dengue virus type 2 [1] = assay: Antiviral activity against DENV-2 New guinea infected in African green monkey Vero cells assessed as inhibition of virus-induced cytopathic effect after 3 days by crystal violet staining based inverted microscopic analysis relative to control; format: functional, organism-based
dengue virus type 2 [2] = assay: Antiviral activity against DENV-2 New guinea infected in African green monkey Vero cells assessed as maximal non toxic concentration causing inhibition of virus-induced cytopathic effect after 3 days by crystal violet staining based inverted microscopic analysis; format: functional
dengue virus type 2 [3] = assay: Antiviral activity against DENV-2 New guinea infected in African green monkey Vero cells assessed as reduction in plaque formation administered post viral infection after 8 days by crystal violet staining technique; format: functional, organism-based; settings: 192 h
How it was run: (§1)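 Plaque reduction on Vero monolayers (2.5 × 10^4 cells/well) infected with 100 PFU/well. Pre-infection arm: virus–compound mixture added for 1 h at 37 °C, PBS wash, then CMC overlay. Post-infection arm: virus adsorbed 1 h, washed, then compound given in CMC. CMC was 1% for HHV-1, 0.75% for HHV-2 and 2% for DENV-2. Plates ran 72 h (HHV) or 8 days (DENV-2) before crystal violet staining. EC50 came from linear regression over ≥4 dilutions in quadruplicate.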

Human alphaherpesvirus 1 [4] = assay: Antiviral activity against HHV1 CDC Atlanta infected in African green monkey Vero cells assessed as reduction of viral titer at maximal non-toxic concentration after 48 hrs by crystal violet staining assay relative to control; format: functional
How it was run: (§2)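 End-point titration on Vero monolayers (2.0 × 10^4 cells/well, ≥80% confluent) with 10 TCID50 virus. Virus–compound mixtures (6.25–50 μg/mL) in DMEM/2% FBS with CMC (1% for HHV-1, 0.5% for HHV-2) were held 15 min at room temperature. Incubation was 48 h (HHV-1) or 72 h (HHV-2) at 37 °C, then formaldehyde/crystal violet staining and plaque counting. Read-out is the viral titer reduction factor. Two experiments in quadruplicate.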

Human alphaherpesvirus 2 [5] = assay: Antiviral activity against HHV-2 VR-734-G infected in African green monkey Vero cells assessed as reduction of viral titer at maximal non-toxic concentration after 72 hrs by crystal violet staining assay relative to control; format: functional; how it was run: as §2
Human alphaherpesvirus 2 [6] = assay: Antiviral activity against HHV-2 VR-734-G infected in African green monkey Vero cells assessed as maximal non toxic concentration causing reduction of viral titer after 72 hrs by crystal violet staining assay; format: functional; how it was run: as §2
Vero [7] = assay: Cytotoxicity against African green monkey Vero cells assessed as inhibition of cell proliferation after 72 hrs; format: cell-based; settings: Chlorocebus sabaeus
Human alphaherpesvirus 1 [8] = assay: Antiviral activity against HHV-1 CDC Atlanta infected in African green monkey Vero cells assessed as reduction in plaque formation administered post viral infection after 72 hrs by crystal violet staining technique; format: functional, organism-based; how it was run: as §1
Human alphaherpesvirus 2 [9] = assay: Antiviral activity against HHV-2 VR-734-G infected in African green monkey Vero cells assessed as reduction in plaque formation administered post viral infection after 72 hrs by crystal violet staining technique; format: functional, organism-based; settings: Human alphaherpesvirus 2, VR-734-G; how it was run: as §1
Human alphaherpesvirus 1 [10] = assay: Antiviral activity against HHV-1 CDC Atlanta infected in African green monkey Vero cells assessed as maximal non toxic concentration causing reduction of viral titer after 48 hrs by crystal violet staining assay; format: functional; how it was run: as §2
HeLa [11] = assay: Cytotoxicity against human HeLa cells assessed as cell growth inhibition after 48 hrs by MTT assay; format: functional, cell-based
How it was run: (§3)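 MTT assay. Vero and HeLa cells plated at 2.0 × 10^4/well and preincubated 24 h; Jurkat and U937 plated at 3.0 × 10^4/well. Compounds were applied 48 h at 37 °C, 5% CO2, with 0.05% DMSO. Absorbance read at 570 nm and IC50 taken by linear regression. Values are the geometric mean of two experiments in quadruplicate.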

HeLa [12] = assay: Selectivity index, ratio of IC50 for African green monkey Vero cells to IC50 for human HeLa cells; format: functional
How it was run: (§4)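 SI calculated as Vero IC50 divided by HeLa, Jurkat or U937 IC50, all from the 48 h MTT assay.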

Jurkat [13] = assay: Cytotoxicity against human Jurkat cells assessed as cell growth inhibition after 48 hrs by MTT assay; format: functional, cell-based; how it was run: as §3
Jurkat [14] = assay: Selectivity index, ratio of IC50 for African green monkey Vero cells to IC50 for human Jurkat cells; format: functional; how it was run: as §4
[15] = Cytotoxicity against human U937 cells assessed as cell growth inhibition after 48 hrs by MTT assay; format: functional, cell-based; settings: U-937, 48 h; how it was run: as §3
Vero [16] = assay: Selectivity index, ratio of IC50 for African green monkey Vero cells to IC50 for human U937 cells; format: functional; how it was run: as §4
Vero [17] = assay: Cytotoxicity against African green monkey Vero cells assessed as cell growth inhibition after 48 hrs by MTT assay; format: cell-based; settings: Chlorocebus sabaeus; how it was run: as §3
Vero [18] = assay: Cytotoxicity against African green monkey Vero cells assessed as inhibition of cell proliferation after 8 days; format: cell-based; settings: Chlorocebus sabaeus, 192 h
Human alphaherpesvirus 1 [19] = assay: Antiviral activity against HHV-1 CDC Atlanta infected in African green monkey Vero cells assessed as reduction in plaque formation administered simultaneously with virus for 1 hr measured after 72 hrs by crystal violet staining technique; format: functional, organism-based; how it was run: as §1
Human alphaherpesvirus 2 [20] = assay: Antiviral activity against HHV-2 VR-734-G infected in African green monkey Vero cells assessed as reduction in plaque formation administered simultaneously with virus for 1 hr measured after 72 hrs by crystal violet staining technique; format: functional, organism-based; how it was run: as §1
dengue virus type 2 [21] = assay: Antiviral activity against DENV-2 New guinea infected in African green monkey Vero cells assessed as reduction in plaque formation administered simultaneously with virus for 1 hr measured after 8 days by crystal violet staining technique; format: functional, organism-based; how it was run: as §1
[22] = Selectivity index, ratio of IC50 for African green monkey vero cells to EC50 for HHV-1 compound administered post viral infection
How it was run: (§5)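 Antiviral SI calculated as Vero IC50 divided by the post-infection plaque-reduction EC50 for each virus on Vero cells.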

[23] = Selectivity index, ratio of IC50 for African green monkey vero cells to EC50 for HHV-2 compound administered post viral infection; how it was run: as §5
[24] = Selectivity index, ratio of IC50 for African green monkey vero cells to EC50 for DENV-2 compound administered post viral infection; how it was run: as §5
Human alphaherpesvirus 2 [25] = assay: Antiviral activity against HHV-2 VR-734-G infected in African green monkey Vero cells assessed as viral plaque size reduction at 20.8 uM after 72 hrs by crystal violet staining based inverted microscopic analysis relative to control; format: functional; set-up: scale not given: the % may be the effect or the level left
How it was run: (§6)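 Vero cells (2.5 × 10^4/well) infected with 100 PFU/well, with compound in CMC added 2 h after infection. Incubation was 72 h for HHV strains and 8 days for DENV-2, then formaldehyde/crystal violet staining. Twenty plaques per concentration per well were imaged and their areas […] measured against mock-treated controls. Two experiments in duplicate.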

Trichophyton rubrum = assay: Antifungal activity against Trichophyton rubrum ATCC 28188 assessed as microbial growth inhibition after 6 days by microdilution assay; format: functional; settings: ATCC 28188, 144 h
How it was run: (§7)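 Broth microdilution under CLSI M38-A with modifications, in duplicate, at final compound concentrations of 50–3.125 μg/mL. […] Values are the geometric mean of duplicate tests in three assays. Assay DMSO was 0.05%.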

[26] = system: Trichophyton mentagrophytes; assay: Antifungal activity against Trichophyton mentagrophytes ATCC 24198 assessed as microbial growth inhibition after 6 days by microdilution assay; format: functional; settings: ATCC 24198, 144 h; how it was run: as §7
Fusarium oxysporum = assay: Antifungal activity against Fusarium oxysporum ATCC 48112 assessed as microbial growth inhibition after 48 hrs by microdilution assay; format: functional, organism-based; how it was run: as §7
Aspergillus fumigatus = assay: Antifungal activity against Aspergillus fumigatus ATCC 204305 assessed as microbial growth inhibition by microdilution assay; format: functional, organism-based; how it was run: as §7
Aspergillus flavus = assay: Antifungal activity against Aspergillus flavus ATCC 204304 assessed as microbial growth inhibition by microdilution assay; format: functional, organism-based; how it was run: as §7
Aspergillus terreus = assay: Antifungal activity against Aspergillus terreus CDC 317 assessed as microbial growth inhibition by microdilution assay; format: functional, organism-based; how it was run: as §7
Candida albicans = assay: Antifungal activity against Candida albicans […] assessed as microbial growth inhibition after 24 hrs by microdilution assay; format: functional, organism-based
How it was run: (§8)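 Yeast microdilution by the AFST-EUCAST method at an inoculum of 1–5 × 10^5 CFU/mL, final compound concentrations 50–3.125 μg/mL, in duplicate. MIC is the lowest concentration giving 90% growth reduction after 24 h at 35 °C. Untreated inoculum served as negative control. Values are the geometric mean of duplicate tests in three assays.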

Candida parapsilosis = assay: Antifungal activity against Candida parapsilosis ATCC 22019 assessed as microbial growth inhibition after 24 hrs by microdilution assay; format: functional, organism-based; how it was run: as §8
Candida tropicalis = assay: Antifungal activity against Candida tropicalis ATCC 200956 assessed as microbial growth inhibition after 24 hrs by microdilution assay; format: functional, organism-based; how it was run: as §8
Human alphaherpesvirus 1 [27] = assay: Antiviral activity against HHV-1 CDC Atlanta infected in African green monkey Vero cells assessed as viral plaque size reduction at 29 uM after 72 hrs by crystal violet staining based inverted microscopic analysis relative to control; format: functional; set-up: scale not given: the % may be the effect or the level left; how it was run: as §6
dengue virus type 2 [28] = assay: Antiviral activity against DENV-2 New guinea infected in African green monkey Vero cells assessed as viral plaque size reduction at 3.6 uM after 8 days by crystal violet staining based inverted microscopic analysis relative to control; format: functional; set-up: scale not given: the % may be the effect or the level left; how it was run: as §6
Human alphaherpesvirus 1 [29] = assay: Antiviral activity against acyclovir-resistant HHV-1 29R infected in African green monkey Vero cells assessed as viral plaque size reduction at 29 uM after 72 hrs by crystal violet staining based inverted microscopic analysis relative to control; format: functional; set-up: scale not given: the % may be the effect or the level left; how it was run: as §6
[30] = Human alphaherpesvirus 1, CDC Atlanta, Vero, 72 h, read-out: EC50

## NC(=O)c1ncn([C@@H]2O[C@H](CO)[C@@H](O)[C@H]2O)n1 [RIBAVIRIN]
Dengue virus type 2 [1]
  Activity: Active
Dengue virus type 2 [2]
  MNTD: 123 µM
Dengue virus type 2 [3]
  EC50: 13.5 µM

## Nc1nc2c(ncn2COCCO)c(=O)[nH]1 [ACYCLOVIR]
Human alphaherpesvirus 1 [4]
  fold change (FC): 10000
Human alphaherpesvirus 2 [5]
  fold change (FC): 1000
Human alphaherpesvirus 2 [6]
  MNTD: 6.7 µM
Vero [7]
  IC50: > 1700 µM
Human alphaherpesvirus 1 [8]; [30]
  EC50: 2.2 µM
Human alphaherpesvirus 2 [9]
  EC50: 0.27 µM

## CC(C)c1cc2c(cc1O)[C@@]1(C)CCC[C@@](C)(C=O)[C@@H]1CC2 [18-OXOFERRUGINOL]
Human alphaherpesvirus 1 [4]
  fold change (FC): inactive
Human alphaherpesvirus 1 [10]
  MNTD: inactive
Human alphaherpesvirus 2 [5]
  fold change (FC): 1000
Human alphaherpesvirus 2 [6]
  MNTD: 41.7 µM
Dengue virus type 2 [1]
  Activity: Active
HeLa [11]
  IC50: 60 µM
HeLa [12]
  Ratio IC50: 1.5
Jurkat [13]
  IC50: 21.6 µM
Jurkat [14]
  Ratio IC50: 4.2
[15]
  IC50: 33.2 µM
Vero [16]
  Ratio IC50: 2.7
Vero [17]
  IC50: 90.8 µM
Vero [7]
  IC50: 97.8 µM
Vero [18]
  IC50: 52.2 µM
Human alphaherpesvirus 1 [19]
  EC50: Not Active
Human alphaherpesvirus 2 [20]
  EC50: Not Active
Dengue virus type 2 [21]
  EC50: Not Active
Human alphaherpesvirus 1 [8]; [30]
  EC50: 19.6 µM
Human alphaherpesvirus 2 [9]
  EC50: 16.6 µM
Dengue virus type 2 [3]
  EC50: 5 µM
[22]
  Ratio IC50/EC50: 4.9
[23]
  Ratio IC50/EC50: 5.9
[24]
  Ratio IC50/EC50: 10.4
Human alphaherpesvirus 2 [25]
  Activity: 68.2%
Trichophyton rubrum
  MIC80: 41.7 µM (≈ 12.5 µg/mL)
[26]
  MIC80: 83.3 µM (≈ 25 µg/mL)
Fusarium oxysporum
  Activity: inactive
Aspergillus fumigatus
  Activity: inactive
Aspergillus flavus
  Activity: inactive
Aspergillus terreus
  Activity: inactive
Candida albicans
  Activity: inactive
Candida parapsilosis
  Activity: inactive
Candida tropicalis
  Activity: inactive

## CC(C)c1cc2c(cc1O)[C@@]1(C)CCC[C@@](C)(CN3C(=O)c4ccccc4C3=O)[C@@H]1CC2
Human alphaherpesvirus 1 [4]
  fold change (FC): 100
Human alphaherpesvirus 1 [10]
  MNTD: 14.5 µM
Human alphaherpesvirus 2 [5]
  fold change (FC): 1000
Human alphaherpesvirus 2 [6]
  MNTD: 29 µM
Dengue virus type 2 [1]
  Activity: Active
HeLa [11]
  IC50: > 50 µM
Jurkat [13]
  IC50: > 50 µM
[15]
  IC50: > 50 µM
Vero [7]
  IC50: 191 µM
Vero [18]
  IC50: 80.8 µM
Human alphaherpesvirus 1 [19]
  EC50: Not Active
Human alphaherpesvirus 2 [20]
  EC50: Not Active
Dengue virus type 2 [21]
  EC50: Not Active
Human alphaherpesvirus 1 [8]; vero
  EC50: Not Active
Human alphaherpesvirus 2 [9]
  EC50: 19.2 µM
Dengue virus type 2 [3]
  EC50: 1.4 µM
[23]
  Ratio IC50/EC50: 10
[24]
  Ratio IC50/EC50: 57.7
Human alphaherpesvirus 1 [27]
  Activity: 93.7%
Dengue virus type 2 [28]
  Activity: 77.9%
Human alphaherpesvirus 1 [29]
  Activity: 87.1%
Fusarium oxysporum
  Activity: inactive
Aspergillus fumigatus
  Activity: inactive
Aspergillus flavus
  Activity: inactive
Aspergillus terreus
  Activity: inactive
Candida albicans
  Activity: inactive
Candida parapsilosis
  Activity: inactive
Candida tropicalis
  Activity: inactive
